According to ChEMBL document CHEMBL4371006, “Discovery of N-[4-(Quinolin-4-yloxy)phenyl]benzenesulfonamides as Novel AXL Kinase Inhibitors” (J Med Chem, 2018):

Experiments:
[1] = molecular target: T1, Proto-oncogene tyrosine-protein kinase Src (Homo sapiens, UniProt P12931); assay: Inhibition of SRC (unknown origin) using fluorescence labeled peptide as substrate at 10 uM by IMAP assay relative to control
Procedure, shortened: (§1)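 IMAP fluorescence-polarization kinase assay at 10 µmol/L compound, run in triplicate by a contract lab. A fluorescently labeled substrate peptide is phosphorylated, then nanoparticles carrying trivalent metal bind the phosphopeptide and slow its rotation. Read-out is fluorescence polarization, expressed as percent inhibition.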

[2] = molecular target: T1, Proto-oncogene tyrosine-protein kinase Src; assay: Inhibition of SRC (unknown origin) using biotinylated peptide as substrate at 10 uM by TR-FRET assay relative to control
[3] = molecular target: Mast/stem cell growth factor receptor Kit (Homo sapiens) (UniProt P10721); assay: Inhibition of cKIT (unknown origin) using fluorescence labeled peptide as substrate at 10 uM by IMAP assay relative to control; procedure, shortened: as §1
Sequence of Mast/stem cell growth factor receptor Kit (Homo sapiens) (P10721 whole entry): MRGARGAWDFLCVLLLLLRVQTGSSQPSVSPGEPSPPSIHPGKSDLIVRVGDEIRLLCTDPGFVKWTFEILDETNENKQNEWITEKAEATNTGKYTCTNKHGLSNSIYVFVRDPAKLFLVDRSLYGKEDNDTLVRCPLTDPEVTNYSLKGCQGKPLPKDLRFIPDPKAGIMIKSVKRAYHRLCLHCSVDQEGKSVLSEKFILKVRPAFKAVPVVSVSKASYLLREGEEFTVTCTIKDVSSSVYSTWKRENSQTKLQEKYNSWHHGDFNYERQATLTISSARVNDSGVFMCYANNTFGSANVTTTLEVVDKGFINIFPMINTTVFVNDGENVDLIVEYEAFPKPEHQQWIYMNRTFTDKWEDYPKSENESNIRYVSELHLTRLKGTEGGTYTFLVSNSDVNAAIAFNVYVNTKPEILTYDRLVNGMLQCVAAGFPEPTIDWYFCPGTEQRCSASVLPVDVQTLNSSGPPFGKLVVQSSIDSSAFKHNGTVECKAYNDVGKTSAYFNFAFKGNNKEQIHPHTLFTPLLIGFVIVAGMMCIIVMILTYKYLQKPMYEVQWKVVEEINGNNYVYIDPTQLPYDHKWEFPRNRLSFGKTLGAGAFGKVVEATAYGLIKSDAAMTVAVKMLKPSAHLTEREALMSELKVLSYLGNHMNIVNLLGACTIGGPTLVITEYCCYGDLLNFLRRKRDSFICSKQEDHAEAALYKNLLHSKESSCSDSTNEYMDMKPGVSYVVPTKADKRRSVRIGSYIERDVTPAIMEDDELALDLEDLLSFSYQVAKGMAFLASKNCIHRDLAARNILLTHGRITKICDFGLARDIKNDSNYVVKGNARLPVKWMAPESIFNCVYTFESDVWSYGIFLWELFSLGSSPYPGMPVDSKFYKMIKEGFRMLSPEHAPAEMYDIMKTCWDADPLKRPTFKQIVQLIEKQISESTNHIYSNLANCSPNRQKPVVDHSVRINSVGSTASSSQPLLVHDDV

[4] = molecular target: Angiopoietin-1 receptor (Homo sapiens) (UniProt Q02763); assay: Inhibition of TIE2 (unknown origin) using biotinylated peptide as substrate at 10 uM by TR-FRET assay relative to control
Sequence of Angiopoietin-1 receptor (Homo sapiens) (Q02763 whole entry): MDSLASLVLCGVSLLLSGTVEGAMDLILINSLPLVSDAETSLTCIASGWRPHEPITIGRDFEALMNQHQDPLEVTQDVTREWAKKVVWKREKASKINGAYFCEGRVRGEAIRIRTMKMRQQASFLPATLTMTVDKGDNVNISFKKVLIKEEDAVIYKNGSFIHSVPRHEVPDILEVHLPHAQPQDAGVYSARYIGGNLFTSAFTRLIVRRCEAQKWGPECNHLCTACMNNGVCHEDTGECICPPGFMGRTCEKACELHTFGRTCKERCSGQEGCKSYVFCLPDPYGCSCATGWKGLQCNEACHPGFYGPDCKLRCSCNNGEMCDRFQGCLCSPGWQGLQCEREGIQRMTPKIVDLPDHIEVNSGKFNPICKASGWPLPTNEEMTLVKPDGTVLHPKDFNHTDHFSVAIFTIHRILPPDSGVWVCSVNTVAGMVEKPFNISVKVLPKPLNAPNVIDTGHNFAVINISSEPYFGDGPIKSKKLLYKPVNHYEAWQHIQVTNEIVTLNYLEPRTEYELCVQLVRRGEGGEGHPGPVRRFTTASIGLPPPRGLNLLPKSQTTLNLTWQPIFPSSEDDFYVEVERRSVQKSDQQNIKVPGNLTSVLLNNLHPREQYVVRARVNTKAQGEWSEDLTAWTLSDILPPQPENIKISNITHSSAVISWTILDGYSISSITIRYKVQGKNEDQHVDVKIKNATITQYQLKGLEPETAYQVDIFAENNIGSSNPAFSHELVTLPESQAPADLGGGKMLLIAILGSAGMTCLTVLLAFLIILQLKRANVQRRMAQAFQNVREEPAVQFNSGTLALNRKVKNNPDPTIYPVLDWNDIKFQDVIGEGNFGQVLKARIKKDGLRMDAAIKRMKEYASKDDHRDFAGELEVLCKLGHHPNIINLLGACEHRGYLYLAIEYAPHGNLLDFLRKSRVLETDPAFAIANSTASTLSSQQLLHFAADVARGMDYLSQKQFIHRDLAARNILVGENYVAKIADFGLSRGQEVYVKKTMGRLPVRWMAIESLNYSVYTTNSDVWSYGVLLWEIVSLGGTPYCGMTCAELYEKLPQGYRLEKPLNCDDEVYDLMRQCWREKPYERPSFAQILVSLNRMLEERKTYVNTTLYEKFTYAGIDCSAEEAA

[5] = molecular target: T2, Tyrosine-protein kinase receptor UFO (Homo sapiens, UniProt P30530); assay: Binding affinity to AXL in SILAC-labeled human MDA-MB-231 cells lysate by mass spectrometry based kinAffinity assay; type: subcellular
T2 sequence (P30530 whole entry): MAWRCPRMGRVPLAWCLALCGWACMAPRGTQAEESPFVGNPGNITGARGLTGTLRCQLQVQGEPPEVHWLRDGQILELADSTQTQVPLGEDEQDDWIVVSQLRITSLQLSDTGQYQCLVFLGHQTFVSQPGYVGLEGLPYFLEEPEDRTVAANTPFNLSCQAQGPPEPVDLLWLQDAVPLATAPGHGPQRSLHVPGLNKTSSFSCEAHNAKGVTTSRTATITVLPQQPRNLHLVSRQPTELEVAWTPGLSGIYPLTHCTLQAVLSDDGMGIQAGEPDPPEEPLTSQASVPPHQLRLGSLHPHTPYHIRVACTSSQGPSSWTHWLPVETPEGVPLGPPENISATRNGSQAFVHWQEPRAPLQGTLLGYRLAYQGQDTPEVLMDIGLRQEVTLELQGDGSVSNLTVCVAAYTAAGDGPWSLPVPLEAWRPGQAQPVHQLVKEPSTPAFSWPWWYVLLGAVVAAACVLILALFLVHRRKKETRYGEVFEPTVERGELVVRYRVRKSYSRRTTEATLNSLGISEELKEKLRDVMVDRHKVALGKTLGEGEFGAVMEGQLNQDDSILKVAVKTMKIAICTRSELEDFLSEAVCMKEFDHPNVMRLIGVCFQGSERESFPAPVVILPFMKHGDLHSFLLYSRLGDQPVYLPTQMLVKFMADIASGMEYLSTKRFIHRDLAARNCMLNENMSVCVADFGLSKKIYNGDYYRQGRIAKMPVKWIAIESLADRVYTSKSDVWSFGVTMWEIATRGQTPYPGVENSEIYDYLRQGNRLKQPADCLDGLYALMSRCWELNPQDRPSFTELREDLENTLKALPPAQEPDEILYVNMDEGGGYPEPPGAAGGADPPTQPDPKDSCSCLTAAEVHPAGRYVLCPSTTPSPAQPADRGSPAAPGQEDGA
Procedure, shortened: (§2)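 Chemical proteomics: MDA-MB-231 lysate bound to matrix of immobilized broad kinase inhibitors at several densities (BC50), then competed with increasing free compound (CC50); proteins quantified by mass spectrometry, Kd via Cheng-Prusoff. Two competition formats run in parallel to check equilibrium.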

[6] = molecular target: Mitogen-activated protein kinase kinase kinase kinase 5 (Homo sapiens, UniProt Q9Y4K4); assay: Binding affinity to MAP4K5 in SILAC-labeled human MDA-MB-231 cells lysate by mass spectrometry based kinAffinity assay; type: subcellular; procedure, shortened: as §2
[7] = molecular target: Tyrosine-protein kinase Lyn (Homo sapiens, UniProt P07948); assay: Binding affinity to LYN in SILAC-labeled human MDA-MB-231 cells lysate by mass spectrometry based kinAffinity assay; type: subcellular; procedure, shortened: as §2
Sequence of Tyrosine-protein kinase Lyn (P07948 whole entry, the tested form may be a part): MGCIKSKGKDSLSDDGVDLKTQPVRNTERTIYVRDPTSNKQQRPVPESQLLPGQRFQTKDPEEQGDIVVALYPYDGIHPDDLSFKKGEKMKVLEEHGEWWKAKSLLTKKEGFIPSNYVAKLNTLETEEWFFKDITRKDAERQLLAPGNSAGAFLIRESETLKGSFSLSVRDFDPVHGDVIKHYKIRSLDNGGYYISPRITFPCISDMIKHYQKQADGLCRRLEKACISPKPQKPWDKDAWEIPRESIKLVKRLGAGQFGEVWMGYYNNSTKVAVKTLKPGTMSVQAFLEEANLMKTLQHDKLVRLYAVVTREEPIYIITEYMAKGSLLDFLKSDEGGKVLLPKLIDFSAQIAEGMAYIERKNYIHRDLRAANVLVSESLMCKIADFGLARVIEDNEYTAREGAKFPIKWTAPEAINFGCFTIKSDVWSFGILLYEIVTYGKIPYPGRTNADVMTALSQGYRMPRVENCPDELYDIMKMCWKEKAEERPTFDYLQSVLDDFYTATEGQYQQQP

LIM domain kinase 1 = LIM domain kinase 1 (Homo sapiens, UniProt P53667); assay: Binding affinity to LIMK1 in SILAC-labeled human MDA-MB-231 cells lysate by mass spectrometry based kinAffinity assay; type: subcellular; procedure, shortened: as §2
[8] = molecular target: Inhibitor of nuclear factor kappa-B kinase subunit epsilon (Homo sapiens, UniProt Q14164); assay: Binding affinity to IKKE in SILAC-labeled human MDA-MB-231 cells lysate by mass spectrometry based kinAffinity assay; type: subcellular; procedure, shortened: as §2
[9] = molecular target: 5'-AMP-activated protein kinase catalytic subunit alpha-1 (Homo sapiens, UniProt Q13131); assay: Binding affinity to PRKAA1 in SILAC-labeled human MDA-MB-231 cells lysate by mass spectrometry based kinAffinity assay; type: subcellular
Procedure, shortened: (§3)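 MDA-MB-231 lysate applied to KinAffinity matrix of immobilized broadband kinase inhibitors at graded densities to obtain BC50 per target. Competition then run with increasing free compound to give CC50; Kd derived by Cheng-Prusoff. Two competition experiments in parallel to check equilibrium, one with lysate pre-incubated with compound before adding matrix. Quantitation by mass spectrometry.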

[10] = molecular target: 5'-AMP-activated protein kinase subunit gamma-2 (Homo sapiens, UniProt Q9UGJ0); assay: Binding affinity to PRKAG2 in SILAC-labeled human MDA-MB-231 cells lysate by mass spectrometry based kinAffinity assay; type: subcellular; procedure, shortened: as §3
Sequence of 5'-AMP-activated protein kinase subunit gamma-2 (Q9UGJ0 whole entry): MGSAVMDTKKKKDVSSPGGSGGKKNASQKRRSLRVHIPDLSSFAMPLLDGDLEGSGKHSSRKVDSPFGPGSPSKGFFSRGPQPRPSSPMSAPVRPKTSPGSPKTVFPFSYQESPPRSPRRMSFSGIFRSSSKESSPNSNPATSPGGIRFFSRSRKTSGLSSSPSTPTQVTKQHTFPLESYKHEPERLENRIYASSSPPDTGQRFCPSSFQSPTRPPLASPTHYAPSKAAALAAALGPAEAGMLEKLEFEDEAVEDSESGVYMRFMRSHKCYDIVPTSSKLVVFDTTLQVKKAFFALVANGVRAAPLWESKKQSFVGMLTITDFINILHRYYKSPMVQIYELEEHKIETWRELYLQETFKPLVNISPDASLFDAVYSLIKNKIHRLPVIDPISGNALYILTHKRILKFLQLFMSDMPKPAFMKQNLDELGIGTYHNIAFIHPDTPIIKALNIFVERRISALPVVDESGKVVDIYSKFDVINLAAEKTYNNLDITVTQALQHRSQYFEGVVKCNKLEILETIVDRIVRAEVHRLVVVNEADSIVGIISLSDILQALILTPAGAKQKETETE

[11] = molecular target: Serine/threonine-protein kinase 4 (Homo sapiens, UniProt Q13043); assay: Binding affinity to MST1 in SILAC-labeled human MDA-MB-231 cells lysate by mass spectrometry based kinAffinity assay; type: subcellular; procedure, shortened: as §3
[12] = molecular target: TRAF family member-associated NF-kappa-B activator (Homo sapiens, UniProt Q92844); assay: Binding affinity to TANK in SILAC-labeled human MDA-MB-231 cells lysate by mass spectrometry based kinAffinity assay; type: subcellular; procedure, shortened: as §3
[13] = molecular target: T2, Tyrosine-protein kinase receptor UFO; assay: Inhibition of AXL (unknown origin)
[14] = molecular target: Epidermal growth factor receptor (Homo sapiens, UniProt P00533); assay: Inhibition of wild type EGFR (unknown origin)
Sequence of Epidermal growth factor receptor (P00533 whole entry): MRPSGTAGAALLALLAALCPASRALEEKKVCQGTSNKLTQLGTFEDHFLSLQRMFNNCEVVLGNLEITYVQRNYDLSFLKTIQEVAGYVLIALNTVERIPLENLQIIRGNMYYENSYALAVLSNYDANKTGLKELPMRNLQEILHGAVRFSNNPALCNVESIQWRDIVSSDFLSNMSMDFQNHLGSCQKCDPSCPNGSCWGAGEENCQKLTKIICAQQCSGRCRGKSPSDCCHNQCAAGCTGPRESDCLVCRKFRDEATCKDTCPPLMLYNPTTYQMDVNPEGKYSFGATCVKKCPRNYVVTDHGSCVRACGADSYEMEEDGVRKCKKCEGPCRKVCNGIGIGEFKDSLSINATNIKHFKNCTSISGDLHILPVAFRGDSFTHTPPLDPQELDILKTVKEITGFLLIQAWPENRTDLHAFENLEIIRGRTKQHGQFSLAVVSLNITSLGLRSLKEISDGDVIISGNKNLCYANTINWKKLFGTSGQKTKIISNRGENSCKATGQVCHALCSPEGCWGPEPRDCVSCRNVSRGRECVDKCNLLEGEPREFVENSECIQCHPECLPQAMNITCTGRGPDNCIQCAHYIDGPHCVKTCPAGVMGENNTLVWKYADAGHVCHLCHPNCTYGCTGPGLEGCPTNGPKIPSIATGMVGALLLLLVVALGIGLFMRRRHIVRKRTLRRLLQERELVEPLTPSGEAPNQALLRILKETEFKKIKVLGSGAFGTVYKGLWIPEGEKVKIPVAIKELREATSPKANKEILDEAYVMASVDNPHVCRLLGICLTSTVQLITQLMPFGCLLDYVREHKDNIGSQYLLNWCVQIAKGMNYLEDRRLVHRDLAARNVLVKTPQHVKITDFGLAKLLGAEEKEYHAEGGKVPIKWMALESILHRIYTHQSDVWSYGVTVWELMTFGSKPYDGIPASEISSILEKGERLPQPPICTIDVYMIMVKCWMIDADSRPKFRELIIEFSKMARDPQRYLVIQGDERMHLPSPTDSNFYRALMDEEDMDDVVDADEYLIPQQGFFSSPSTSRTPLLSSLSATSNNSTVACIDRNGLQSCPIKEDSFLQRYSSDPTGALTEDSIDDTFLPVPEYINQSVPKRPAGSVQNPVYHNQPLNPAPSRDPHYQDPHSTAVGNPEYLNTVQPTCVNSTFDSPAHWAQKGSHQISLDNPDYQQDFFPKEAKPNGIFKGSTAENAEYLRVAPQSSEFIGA

MDA-MB-231 = assay: Antimigratory activity against human MDA-MB-231 cells after 3.5 hrs by microscopy based Boyden chamber assay; type: functional, cell-based; details: MDA-MB-231, 3.5 h
Procedure, shortened: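 Modified Boyden chamber: MDA-MB-231 cells plated in 0.1% FCS medium, migrating through 8 µm pore membrane toward 1% FCS chemoattractant for 3.5 h; transmigrated cells counted microscopically in at least 5 random fields per well.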

[15] = Permeability of the compound in 0.025 M phosphate buffer at pH 7.4 assessed drug flux level after 5 hrs by PAMPA; type: ADME; details: pH 7.4, 5 h
Procedure, shortened: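 PAMPA: donor at 0.5 mM in pH 7.4 0.025 M phosphate buffer, diluted from 1 mM DMSO stock. Filters are coated with 1% phosphatidylcholine in dodecane, and the acceptor is 50% DMSO in phosphate buffer. Incubated 5 h at room temperature with gentle shaking. Donor and acceptor are analyzed by HPLC-UV to calculate Papp. Three plates were run on different days.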

[16] = Apparent permeability from apical to basolateral side in human Caco2 cells at 10 uM after 2 hrs by LC-MS/MS analysis; type: ADME, cell-based; details: Caco-2
Procedure, shortened: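 Caco-2 cells differentiated three weeks in 96-well format, monolayer integrity checked by Lucifer yellow transport. Compound at 10 µM for 2 h; apical buffer HBSS/10 mM HEPES/glucose pH 6.5 with 100 µM Lucifer yellow, basolateral buffer pH 7.4. Papp = (dQ/dt)/C0A; efflux ratio Papp(B→A)/Papp(A→B).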

T1 sequence (P12931 2-536 limits assumed): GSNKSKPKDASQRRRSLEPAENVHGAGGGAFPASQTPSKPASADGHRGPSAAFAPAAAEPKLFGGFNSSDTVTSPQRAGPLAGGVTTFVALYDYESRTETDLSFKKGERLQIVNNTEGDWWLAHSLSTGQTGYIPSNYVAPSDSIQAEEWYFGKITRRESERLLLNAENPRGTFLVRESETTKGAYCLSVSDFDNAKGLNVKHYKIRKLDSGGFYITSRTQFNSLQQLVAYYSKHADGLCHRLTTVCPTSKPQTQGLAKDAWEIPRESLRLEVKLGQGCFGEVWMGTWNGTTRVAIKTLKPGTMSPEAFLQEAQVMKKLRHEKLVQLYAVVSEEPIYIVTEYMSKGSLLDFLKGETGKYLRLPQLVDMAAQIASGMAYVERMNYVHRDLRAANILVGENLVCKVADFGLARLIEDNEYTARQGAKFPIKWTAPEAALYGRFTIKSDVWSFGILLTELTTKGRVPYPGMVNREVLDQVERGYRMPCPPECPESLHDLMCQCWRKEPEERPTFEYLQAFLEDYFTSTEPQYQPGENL

Row | SMILES | Efficacy [1] [%] | Efficacy [2] [%] | Efficacy [3] [%] | Efficacy [4] [%] | Kd(free) [5] [µM] | Kd(free) [6] [µM] | Kd(free) [7] [µM] | Kd(free) (LIM domain kinase 1) [µM] | Kd(free) [8] [µM] | Kd(free) [9] [µM] | Kd(free) [10] [µM] | Kd(free) [11] [µM] | Kd(free) [12] [µM] | IC50 [13] [nM] | IC50 [14] [nM] | IC50 (MDA-MB-231) [nM] | permeability [15] [%] | Papp A→B at 2 h, 10 µM [16] [×10⁻⁶ cm/s]
1 | COc1cc2c(Oc3ccc(NS(=O)(=O)c4cc(F)ccc4F)cc3F)ccnc2cc1OCCCN1CCN(C)CC1 | 83 to 100 | 83 to 100 | 83 to 100 | 83 to 100 | 0.015 | 0.024 | 0.029 | 0.13 | 0.282 | 0.616 | 1.078 | 2.433 | 3.418 | 27 | 149 | 2500 | 24.3 | 7.4
2 | COc1cc2c(Oc3ccc(NS(=O)(=O)c4ccccc4C(F)(F)F)cc3F)ccnc2cc1OCCCN1CCN(C)CC1 | 83 to 100 | 83 to 100 | 83 to 100 | 83 to 100 |  |  |  |  |  |  |  |  |  | 21 | 281 | 4600 |  | 
3 | COc1cc2c(Oc3ccc(NS(=O)(=O)c4c(F)cccc4F)cc3F)ccnc2cc1OCCCN1CCN(C)CC1 | 83 to 100 | 83 to 100 | 83 to 100 | 83 to 100 | 0.006 | 0.008 | 0.011 | 0.093 | 0.122 | 0.786 | 2.296 | 2.08 | 1.567 | 35 | 178 | 1500 |  | 
4 | COc1cc2c(Oc3ccc(NS(=O)(=O)c4cc(F)ccc4F)cc3F)ccnc2cc1OCCCN1CCCC(C)C1 (stereo not given) | 83 to 100 | 83 to 100 | 83 to 100 | 83 to 100 |  |  |  |  |  |  |  |  |  | 28 | 1130 | 3300 | 46.1 | 2.4
